Reference: ChEMBL document CHEMBL3120071, “Biologically active eremophilane-type sesquiterpenes from Camarops sp., an endophytic fungus isolated from Alibertia macrophylla” (J Nat Prod, 2014)
pIC50: −log10 of the molar value.

Key:
[1] = Cytotoxicity against human neutrophils assessed as cell viability at 10 uM by trypan blue exclusion assay; type: functional; details: Neutrophil, read-out: Activity
How it was run: (§1)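 Human neutrophil viability was assessed by trypan blue exclusion after compound exposure at up to 100 μM for up to 60 min, including 10 μM, the concentration used in the respiratory burst studies.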

[2] = Cytotoxicity against human neutrophils at < 100 uM after 60 mins by trypan blue exclusion assay; type: cell-based; details: neutrophil, 1 h; how it was run: as §1
Myeloperoxidase = biological target: T1, Myeloperoxidase (Homo sapiens, UniProt P05164); experiment: Inhibition of myeloperoxidase (unknown origin) using HOCl/taurine as substrate assessed as inhibition of taurine chloramine production by spectrophotometry; type: single protein
T1 sequence (P05164 whole entry): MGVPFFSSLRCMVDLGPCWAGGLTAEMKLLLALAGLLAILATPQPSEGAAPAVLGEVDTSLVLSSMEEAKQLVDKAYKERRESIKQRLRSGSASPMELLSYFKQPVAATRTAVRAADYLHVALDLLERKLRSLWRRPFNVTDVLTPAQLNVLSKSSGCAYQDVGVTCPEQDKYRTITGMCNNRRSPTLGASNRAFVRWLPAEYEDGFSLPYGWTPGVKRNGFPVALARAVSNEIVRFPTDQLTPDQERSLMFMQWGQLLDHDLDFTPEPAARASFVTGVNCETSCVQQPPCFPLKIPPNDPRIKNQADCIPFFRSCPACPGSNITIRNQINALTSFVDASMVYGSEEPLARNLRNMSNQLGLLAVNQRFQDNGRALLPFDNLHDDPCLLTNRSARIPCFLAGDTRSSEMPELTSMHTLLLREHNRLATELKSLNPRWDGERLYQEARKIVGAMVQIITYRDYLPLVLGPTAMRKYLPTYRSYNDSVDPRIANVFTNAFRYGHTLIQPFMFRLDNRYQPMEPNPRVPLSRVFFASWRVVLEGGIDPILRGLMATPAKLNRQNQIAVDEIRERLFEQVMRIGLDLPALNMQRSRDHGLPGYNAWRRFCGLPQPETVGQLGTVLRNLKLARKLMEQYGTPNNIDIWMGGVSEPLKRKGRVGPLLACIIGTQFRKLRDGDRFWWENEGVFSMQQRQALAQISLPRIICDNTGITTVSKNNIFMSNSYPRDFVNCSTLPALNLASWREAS
How it was run: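 MPO, quantified by absorbance at 430 nm (ε = 89 000 mol−1 cm−1 per heme), chlorinating activity was measured. The HOCl produced reacts with taurine to give taurine chloramine, which oxidizes TMB to a blue product read at 655 nm. 5-Fluorotryptamine was the positive control.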

[3] = Antioxidant activity […] assessed as xanthine/xanthine oxidase-induced ROS scavenging activity by WST-1 assay; type: functional
How it was run: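 Superoxide was generated by xanthine/xanthine oxidase and detected as reduction of the tetrazolium salt WST-1 to a soluble formazan (modified Tan and Berridge method). Quercetin was the positive control.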

[4] = Antioxidant activity […] assessed as […] HOCl scavenging activity by spectrophotometry; type: functional
How it was run: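 Cell-free HOCl scavenging. HOCl was made by diluting commercial bleach and quantified at 292 nm (ε = 350 mol−1 cm−1). It reacts with taurine to give taurine chloramine, which oxidizes TMB. Absorbance was read at 655 nm, with quercetin as the positive control.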

Neutrophil = experiment: (§2) Antioxidant activity in human neutrophils assessed as inhibition of oxidative burst-induced ROS production by chemiluminescence assay; type: functional, cell-based
How it was run: (§3)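 Human neutrophils were isolated and the respiratory burst was stimulated. Total ROS were measured by luminol-enhanced chemiluminescence (LumCL). DMSO replaced compound in the blanks, taken as 100%. Quercetin and apocynin served as positive controls, and IC50 was taken from concentration–response data.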

[5] = as §2; type: functional, cell-based; details: Neutrophil; how it was run: as §3

Compound	viability at 10 µM [1] [%]	Activity [2]	pIC50 (Myeloperoxidase)	pIC50 [3]	pIC50 [4]	Activity (Neutrophil)	pIC50 [5]
CCC(C)CC(C)CC(O)(CO)C(=O)O[C@@H]1CC[C@H](C)[C@@]2(C)C=C([C@@H](C)CO)C(=O)C=C12 (stereo not given in full)	> 98	Non-toxic	< 4.00	< 4.00	< 4.00	Dose-dependent effect	5.38
CCC(C)CC(C)CC(O)(CO)C(=O)O[C@@H]1CC[C@H](C)[C@@]2(C)C=C([C@H](C)CO)C(=O)C=C12 (stereo not given in full)	> 98	Non-toxic	< 4.00	< 4.00	< 4.00	Dose-dependent effect	5.23
COc1cc(C(C)=O)ccc1O [APOCYNIN]	–	–	–	–	–	–	5.41
O=c1c(O)c(-c2ccc(O)c(O)c2)oc2cc(O)cc(O)c12 [QUERCETIN]	–	–	–	–	–	–	5.31
C=C(CO)[C@@]12O[C@@H]1[C@@]1(C)C(=CC2=O)[C@H](OC(=O)C(C)CC(C)CC(C)CC)CC[C@@H]1C (stereo not given in full) [XYLARENONE C]	> 98	Non-toxic	< 4.00	< 4.00	< 4.00	Dose-dependent effect	5.21
C=C(CO)[C@@]12O[C@@H]1[C@@]1(C)C(=CC2=O)[C@H](OC(=O)C(O)(CO)CC(C)CC(C)CC)CC[C@@H]1C (stereo not given in full) [XYLARENONE D]	> 98	Non-toxic	< 4.00	< 4.00	< 4.00	Dose-dependent effect	5.24
